Assay results from the M2OR odorant receptor database.
Where a chain is given by its changes, count along the chain named.

Assays:
Settings in all cases: stereoisomer not certain
[1] = molecular target: T1, OR11H12 (Homo sapiens) (UniProt B2RN74)
T1 sequence (whole entry): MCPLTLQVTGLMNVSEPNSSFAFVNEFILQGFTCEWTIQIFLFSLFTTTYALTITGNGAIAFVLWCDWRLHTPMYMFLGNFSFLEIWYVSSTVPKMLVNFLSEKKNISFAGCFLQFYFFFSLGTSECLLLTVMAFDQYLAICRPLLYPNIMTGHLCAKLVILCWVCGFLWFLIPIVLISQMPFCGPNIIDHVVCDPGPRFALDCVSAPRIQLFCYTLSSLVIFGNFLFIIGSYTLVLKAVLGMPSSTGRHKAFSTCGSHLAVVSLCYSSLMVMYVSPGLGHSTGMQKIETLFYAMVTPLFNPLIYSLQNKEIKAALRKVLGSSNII
In short: (§1)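 Assay methods differ from source to source, frequently being transient luciferase assays in mammalian cell lines. For each receptor–molecule pair, the label responsive (active) applies when the original authors judged the measured signal statistically different from baseline, and non-responsive (inactive) applies otherwise.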

[2] = molecular target: T2, OR11H2 (Homo sapiens) (UniProt Q8NH07)
T2 sequence (whole entry): T1 sequence (whole entry) with Q7H, T33S, T49I, W68R, C156Y, M181K, R199L, S269P
In short: as §1

[3] = molecular target: T3, OR11H4 (Homo sapiens) (UniProt Q8NGC9)
T3 sequence (whole entry): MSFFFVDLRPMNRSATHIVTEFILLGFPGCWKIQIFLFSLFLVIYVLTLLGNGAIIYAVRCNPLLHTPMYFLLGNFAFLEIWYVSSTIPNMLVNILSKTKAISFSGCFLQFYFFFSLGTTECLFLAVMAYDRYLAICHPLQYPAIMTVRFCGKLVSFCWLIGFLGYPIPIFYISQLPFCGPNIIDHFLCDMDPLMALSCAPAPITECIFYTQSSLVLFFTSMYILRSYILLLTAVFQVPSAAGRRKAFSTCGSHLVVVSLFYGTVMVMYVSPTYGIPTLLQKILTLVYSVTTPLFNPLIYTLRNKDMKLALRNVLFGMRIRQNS
In short: as §1

[4] = molecular target: T4, OR11H6 (Homo sapiens) (UniProt Q8NGC7)
T4 sequence (whole entry): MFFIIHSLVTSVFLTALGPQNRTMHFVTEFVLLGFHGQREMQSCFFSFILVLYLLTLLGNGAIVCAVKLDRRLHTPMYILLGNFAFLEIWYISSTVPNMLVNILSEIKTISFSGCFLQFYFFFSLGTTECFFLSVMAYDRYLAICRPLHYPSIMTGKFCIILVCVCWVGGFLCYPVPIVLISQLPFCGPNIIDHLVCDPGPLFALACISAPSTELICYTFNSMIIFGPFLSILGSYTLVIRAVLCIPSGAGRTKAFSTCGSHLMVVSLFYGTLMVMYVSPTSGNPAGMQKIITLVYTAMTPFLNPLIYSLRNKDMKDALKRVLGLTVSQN
In short: as §1

[5] = molecular target: OR11H7 (Homo sapiens) (UniProt Q8NGC8)
In short: as §1

[6] = molecular target: T5, OR11L1 (Homo sapiens) (UniProt Q8NGX0)
T5 sequence (whole entry): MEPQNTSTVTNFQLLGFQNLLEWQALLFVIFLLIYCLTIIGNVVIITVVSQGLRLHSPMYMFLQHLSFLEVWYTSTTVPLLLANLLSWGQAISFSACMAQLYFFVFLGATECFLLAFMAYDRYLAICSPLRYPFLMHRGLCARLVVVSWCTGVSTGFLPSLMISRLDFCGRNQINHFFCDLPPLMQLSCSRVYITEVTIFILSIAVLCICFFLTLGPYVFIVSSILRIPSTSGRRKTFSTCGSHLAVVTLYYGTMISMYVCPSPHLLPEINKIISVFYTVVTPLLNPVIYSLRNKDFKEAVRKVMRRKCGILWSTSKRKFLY
In short: as §1

[7] = molecular target: OR12D1 (Homo sapiens) (UniProt P0DN82)
In short: as §1

[8] = molecular target: T6, OR12D2 (Homo sapiens) (UniProt P58182)
T6 sequence (whole entry): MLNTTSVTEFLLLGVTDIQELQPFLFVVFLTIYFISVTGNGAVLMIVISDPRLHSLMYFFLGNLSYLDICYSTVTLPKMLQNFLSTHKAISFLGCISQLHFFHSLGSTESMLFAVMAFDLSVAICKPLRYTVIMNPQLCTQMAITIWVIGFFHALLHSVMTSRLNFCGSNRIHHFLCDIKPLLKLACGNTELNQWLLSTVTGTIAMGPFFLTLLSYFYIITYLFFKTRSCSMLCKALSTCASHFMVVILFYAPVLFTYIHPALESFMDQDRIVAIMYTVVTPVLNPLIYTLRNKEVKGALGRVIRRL
In short: as §1

[9] = molecular target: T7, OR12D3 (Homo sapiens) (UniProt Q9UGF7)
T7 sequence (whole entry): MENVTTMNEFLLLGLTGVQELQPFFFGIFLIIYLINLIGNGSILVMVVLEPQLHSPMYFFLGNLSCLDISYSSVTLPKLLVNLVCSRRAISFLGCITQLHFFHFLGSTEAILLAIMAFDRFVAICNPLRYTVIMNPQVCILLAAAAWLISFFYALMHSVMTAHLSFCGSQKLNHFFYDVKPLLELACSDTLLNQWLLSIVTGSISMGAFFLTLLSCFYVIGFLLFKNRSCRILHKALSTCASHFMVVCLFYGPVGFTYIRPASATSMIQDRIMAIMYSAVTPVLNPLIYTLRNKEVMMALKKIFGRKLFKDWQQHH
In short: as §1

[10] = molecular target: T8, OR13A1 (Homo sapiens) (UniProt Q8NGR1)
T8 sequence (whole entry): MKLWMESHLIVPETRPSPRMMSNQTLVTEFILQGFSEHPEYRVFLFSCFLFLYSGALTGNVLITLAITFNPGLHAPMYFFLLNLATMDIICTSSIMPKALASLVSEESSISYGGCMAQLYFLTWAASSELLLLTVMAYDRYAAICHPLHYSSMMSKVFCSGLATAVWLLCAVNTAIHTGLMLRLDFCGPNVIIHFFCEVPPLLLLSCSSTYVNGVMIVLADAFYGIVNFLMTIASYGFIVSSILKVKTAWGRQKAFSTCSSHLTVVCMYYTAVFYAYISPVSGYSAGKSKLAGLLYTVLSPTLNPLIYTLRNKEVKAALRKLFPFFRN
In short: as §1

[11] = molecular target: T9, OR13C2 (Homo sapiens) (UniProt Q8NGS9)
T9 sequence (whole entry): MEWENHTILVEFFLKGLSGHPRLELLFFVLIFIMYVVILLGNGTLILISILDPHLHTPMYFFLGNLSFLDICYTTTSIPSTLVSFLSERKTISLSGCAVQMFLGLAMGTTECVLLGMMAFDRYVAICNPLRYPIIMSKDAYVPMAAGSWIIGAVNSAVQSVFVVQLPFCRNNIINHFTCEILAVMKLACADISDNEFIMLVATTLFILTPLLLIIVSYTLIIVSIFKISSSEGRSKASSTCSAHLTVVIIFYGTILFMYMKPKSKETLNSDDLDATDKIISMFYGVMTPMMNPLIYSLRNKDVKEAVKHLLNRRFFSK
In short: as §1

[12] = molecular target: T10, OR13C3 (Homo sapiens) (UniProt Q8NGS6)
T10 sequence (whole entry): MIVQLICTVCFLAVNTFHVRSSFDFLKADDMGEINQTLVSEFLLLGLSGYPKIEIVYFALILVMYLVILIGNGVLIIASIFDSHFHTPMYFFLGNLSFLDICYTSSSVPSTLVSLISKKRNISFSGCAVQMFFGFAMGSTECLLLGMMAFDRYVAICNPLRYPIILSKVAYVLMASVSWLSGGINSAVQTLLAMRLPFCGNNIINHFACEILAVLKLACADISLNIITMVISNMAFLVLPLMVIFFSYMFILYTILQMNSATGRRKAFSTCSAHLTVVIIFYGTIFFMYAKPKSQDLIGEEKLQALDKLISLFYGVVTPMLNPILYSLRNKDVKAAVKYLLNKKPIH
In short: as §1

[13] = molecular target: T11, OR13C4 (Homo sapiens) (UniProt Q8NGS5)
T11 sequence (whole entry): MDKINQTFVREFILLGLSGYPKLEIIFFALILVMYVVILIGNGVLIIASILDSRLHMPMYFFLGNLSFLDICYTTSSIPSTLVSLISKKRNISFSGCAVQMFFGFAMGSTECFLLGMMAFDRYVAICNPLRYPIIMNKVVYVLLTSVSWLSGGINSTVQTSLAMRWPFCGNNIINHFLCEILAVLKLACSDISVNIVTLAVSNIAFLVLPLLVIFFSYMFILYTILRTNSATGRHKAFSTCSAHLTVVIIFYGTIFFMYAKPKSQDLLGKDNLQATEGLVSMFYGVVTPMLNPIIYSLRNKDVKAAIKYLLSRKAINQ
In short: as §1

[14] = molecular target: T12, OR13C5 (Homo sapiens) (UniProt Q8NGS8)
T12 sequence (whole entry): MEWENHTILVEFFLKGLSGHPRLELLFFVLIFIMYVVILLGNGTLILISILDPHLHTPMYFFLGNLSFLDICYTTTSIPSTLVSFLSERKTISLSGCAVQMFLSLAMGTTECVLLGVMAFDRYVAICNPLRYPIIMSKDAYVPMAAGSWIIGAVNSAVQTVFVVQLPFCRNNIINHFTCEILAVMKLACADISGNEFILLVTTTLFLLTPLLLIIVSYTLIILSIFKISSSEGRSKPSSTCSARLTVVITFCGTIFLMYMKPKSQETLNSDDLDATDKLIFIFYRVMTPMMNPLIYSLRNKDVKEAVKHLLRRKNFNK
In short: as §1

[15] = molecular target: OR13C7 (Homo sapiens) (UniProt P0DN81)
In short: as §1

[16] = molecular target: T13, OR13C8 (Homo sapiens) (UniProt Q8NGS7)
T13 sequence (whole entry): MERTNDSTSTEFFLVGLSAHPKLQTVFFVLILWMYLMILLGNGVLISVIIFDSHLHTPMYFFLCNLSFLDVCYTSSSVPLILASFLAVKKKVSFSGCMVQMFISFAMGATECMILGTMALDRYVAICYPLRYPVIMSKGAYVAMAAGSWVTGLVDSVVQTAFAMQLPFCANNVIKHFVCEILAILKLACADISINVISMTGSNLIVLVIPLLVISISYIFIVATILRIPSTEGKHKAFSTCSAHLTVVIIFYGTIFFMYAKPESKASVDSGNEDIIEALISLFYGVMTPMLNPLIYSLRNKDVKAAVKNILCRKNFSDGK
In short: as §1

[17] = molecular target: T14, OR13C9 (Homo sapiens) (UniProt Q8NGT0)
T14 sequence (whole entry): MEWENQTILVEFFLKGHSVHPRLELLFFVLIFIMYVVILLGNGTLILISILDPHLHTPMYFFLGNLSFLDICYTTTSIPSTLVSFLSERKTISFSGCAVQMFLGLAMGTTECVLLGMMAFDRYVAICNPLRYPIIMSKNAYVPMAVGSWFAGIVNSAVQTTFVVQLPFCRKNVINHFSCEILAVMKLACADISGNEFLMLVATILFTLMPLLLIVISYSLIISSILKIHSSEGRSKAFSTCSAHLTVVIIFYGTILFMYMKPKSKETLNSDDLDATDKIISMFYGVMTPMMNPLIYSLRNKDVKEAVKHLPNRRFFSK
In short: as §1

[18] = molecular target: T15, OR13D1 (Homo sapiens) (UniProt Q8NGV5)
T15 sequence (whole entry): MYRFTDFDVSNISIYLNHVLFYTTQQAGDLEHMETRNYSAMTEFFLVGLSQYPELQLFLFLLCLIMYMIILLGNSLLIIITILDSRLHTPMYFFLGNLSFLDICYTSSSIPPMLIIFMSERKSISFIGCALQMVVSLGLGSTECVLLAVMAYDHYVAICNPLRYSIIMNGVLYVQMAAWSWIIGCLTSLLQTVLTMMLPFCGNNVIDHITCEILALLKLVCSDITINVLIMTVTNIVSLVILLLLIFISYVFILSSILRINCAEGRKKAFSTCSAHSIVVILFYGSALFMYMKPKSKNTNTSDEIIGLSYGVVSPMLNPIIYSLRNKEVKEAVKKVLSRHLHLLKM
In short: as §1

[19] = molecular target: T16, OR13F1 (Homo sapiens) (UniProt Q8NGS4)
T16 sequence (whole entry): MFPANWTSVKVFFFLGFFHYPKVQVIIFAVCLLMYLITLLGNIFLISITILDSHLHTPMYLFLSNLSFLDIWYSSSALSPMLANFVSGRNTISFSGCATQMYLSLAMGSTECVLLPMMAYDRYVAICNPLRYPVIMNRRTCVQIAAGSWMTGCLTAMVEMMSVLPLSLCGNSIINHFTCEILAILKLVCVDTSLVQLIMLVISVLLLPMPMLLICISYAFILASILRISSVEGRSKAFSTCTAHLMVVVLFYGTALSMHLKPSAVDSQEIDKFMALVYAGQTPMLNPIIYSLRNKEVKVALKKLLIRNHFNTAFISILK
In short: as §1

[20] = molecular target: T17, OR13G1 (Homo sapiens) (UniProt Q8NGZ3)
T17 sequence (whole entry): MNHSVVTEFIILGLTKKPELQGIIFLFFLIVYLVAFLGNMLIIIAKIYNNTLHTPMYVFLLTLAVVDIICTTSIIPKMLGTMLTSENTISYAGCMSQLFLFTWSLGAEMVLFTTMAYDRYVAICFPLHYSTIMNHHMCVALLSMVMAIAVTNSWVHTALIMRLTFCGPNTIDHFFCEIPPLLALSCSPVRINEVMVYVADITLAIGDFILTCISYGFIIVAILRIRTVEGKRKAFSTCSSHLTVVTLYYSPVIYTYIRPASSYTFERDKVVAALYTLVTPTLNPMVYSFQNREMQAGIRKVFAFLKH
In short: as §1

Measured: odorant receptor agonist call

Chain of OR12D1 (Homo sapiens) (P0DN82 as listed by the source): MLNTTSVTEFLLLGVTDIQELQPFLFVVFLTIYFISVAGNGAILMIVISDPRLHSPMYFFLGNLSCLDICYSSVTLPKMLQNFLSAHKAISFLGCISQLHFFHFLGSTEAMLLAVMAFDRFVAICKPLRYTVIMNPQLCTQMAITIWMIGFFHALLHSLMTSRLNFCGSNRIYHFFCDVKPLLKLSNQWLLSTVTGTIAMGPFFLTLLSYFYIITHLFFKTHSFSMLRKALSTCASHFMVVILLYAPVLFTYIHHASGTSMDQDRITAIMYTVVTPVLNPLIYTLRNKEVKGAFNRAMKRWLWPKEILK
Chain of OR11H7 (Homo sapiens) (Q8NGC8 whole entry): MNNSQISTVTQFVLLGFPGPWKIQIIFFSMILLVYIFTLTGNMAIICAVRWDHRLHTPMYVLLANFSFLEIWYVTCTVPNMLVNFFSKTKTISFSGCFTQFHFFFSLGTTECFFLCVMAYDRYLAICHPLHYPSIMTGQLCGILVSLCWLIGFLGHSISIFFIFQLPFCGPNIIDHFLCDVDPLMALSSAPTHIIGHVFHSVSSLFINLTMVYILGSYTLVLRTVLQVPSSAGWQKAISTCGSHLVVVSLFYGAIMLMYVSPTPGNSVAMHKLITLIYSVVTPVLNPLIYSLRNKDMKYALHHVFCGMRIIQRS
Chain of OR13C7 (Homo sapiens) (P0DN81 whole entry): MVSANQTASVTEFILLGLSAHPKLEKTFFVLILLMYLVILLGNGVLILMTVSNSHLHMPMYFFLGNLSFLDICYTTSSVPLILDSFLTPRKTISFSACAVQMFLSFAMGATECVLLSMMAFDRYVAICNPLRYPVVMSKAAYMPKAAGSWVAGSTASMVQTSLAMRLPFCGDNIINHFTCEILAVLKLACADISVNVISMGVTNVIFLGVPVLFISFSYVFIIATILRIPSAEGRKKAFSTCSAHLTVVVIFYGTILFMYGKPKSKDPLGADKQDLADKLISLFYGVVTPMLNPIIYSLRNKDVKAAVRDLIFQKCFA

CC1CCCCCCCCCCCCC(=O)C1 (stereo not given)
inactive: all assays above
